Experiment [1] relates to Mycobacterium tuberculosis. Description: Antitubercular activity against Mycobacterium bovis BCG assessed as bacterial growth inhibition by alamar blue staining based assay. Format: functional. The settings on record: variant bovis BCG. Summed up:
(§1)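 Whole-cell growth inhibition of Mycobacterium bovis and M. tuberculosis H37Ra, read quantitatively by Microplate Alamar Blue Assay (alamar blue reagent). Compounds were tested across 1 to 100 µg/ml. Activity was expressed as MIC50 (µg/ml) from this concentration series.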
(Alamar Blue is a resazurin reagent that responds to reducing activity.)

Experiment [2] relates to Mycobacterium tuberculosis. Description: Antitubercular activity against Mycobacterium bovis BCG assessed as bacterial growth inhibition at 10 ug/ml by MABA relative to control. Format: functional. The settings on record: variant bovis BCG, read-out: GI.
Experiment [3] has as its system Mycobacterium tuberculosis. Description: Antitubercular activity against Mycobacterium bovis BCG assessed as bacterial growth inhibition at 50 to 100 ug/ml by MABA relative to control. Format: functional, variant bovis BCG.
The subject of experiment [4] is Mycobacterium tuberculosis. Kind of experiment: Antitubercular activity against Mycobacterium bovis BCG assessed as bacterial growth inhibition at 10 to 50 ug/ml by MABA relative to control. Format: functional, variant bovis BCG.
Experiment [5] has as its system Mycobacterium tuberculosis. Description: Antitubercular activity against Mycobacterium bovis BCG assessed as bacterial growth inhibition at 100 ug/ml by MABA relative to control. Format: functional. To be noted: variant bovis BCG, read-out: GI.
The test system of experiment [6] is Mycobacterium tuberculosis. Kind of experiment: Antitubercular activity against Mycobacterium bovis BCG assessed as bacterial growth inhibition at 1 to 5 ug/ml by MABA relative to control. Format: functional, variant bovis BCG.
Experiment [7] has as its system Mycobacterium tuberculosis. Description: Antitubercular activity against Mycobacterium bovis BCG assessed as bacterial growth inhibition by MABA relative to control. Format: functional, variant bovis BCG. An outline of the steps:
as §1

The test system of experiment [8] is Mycobacterium tuberculosis. Kind of experiment: Antitubercular activity against Mycobacterium bovis BCG assessed as bacterial growth inhibition at 50 ug/ml by MABA relative to control. The settings on record: variant bovis BCG, read-out: GI. Format: functional.
Experiment [9] has as its system Mycobacterium tuberculosis. Kind of experiment: Antitubercular activity against Mycobacterium bovis BCG assessed as bacterial growth inhibition at 25 ug/ml by MABA relative to control. Format: functional. The settings on record: variant bovis BCG, read-out: GI.
For experiment [10], the system named is Mycobacterium tuberculosis. Description: Antitubercular activity against Mycobacterium bovis BCG assessed as bacterial growth inhibition at 5 ug/ml by MABA relative to control. The settings on record: variant bovis BCG, read-out: GI. Format: functional.
The test system of experiment [11] is Mycobacterium tuberculosis. Description: Antitubercular activity against Mycobacterium bovis BCG assessed as bacterial growth inhibition at 1 ug/ml by MABA relative to control. The settings on record: variant bovis BCG, read-out: GI. Format: functional.

Values after ≈ are worked out from the molar mass of the structure shown.

We go through 18 compounds from ChEMBL document CHEMBL4622950, “The synthesis and antituberculosis activity of 5-alkynyl uracil derivatives” (Bioorg Med Chem Lett, 2020).

For the compound `O=c1[nH]cc(C#Cc2ccccc2)c(=O)[nH]1`, the MIC50 in experiment [1] stood at 17.4 µg/mL (≈ 82 µM). Also, the inhibition of growth at 10 µg/mL in experiment [2] turned out to be 40%. Also, in experiment [3], the “growth inhibition (GI)” value was 90%.
As for `O=c1[nH]cc(C#CC2CCCCC2)c(=O)[nH]1`, the MIC50 in [1] is 2.5 µg/mL (≈ 11.5 µM). Besides, the “growth inhibition (GI)” value in [4] was 75%; in [6], 50%. Further, the inhibition of growth at 100 µg/mL in experiment [5] amounted to 90%.
On to `CCCCCCC#Cc1c[nH]c(=O)[nH]c1=O`, for which the “growth inhibition (GI)” value in experiment [7] was determined as 0%.
With `O=c1[nH]c(=O)n([C@@H]2O[C@H](CO)[C@@H](O)[C@H]2O)cc1C#CC1CC1`, the MIC50 in experiment [1] amounted to 2.4 µg/mL (≈ 7.78 µM). Further, the inhibition of growth at 100 µg/mL in [5] came out at 90%. The “growth inhibition (GI)” value in experiment [6] turned out to be 50%.
Turning to `CCCCCCC#Cc1cn([C@@H]2O[C@H](CO)[C@@H](O)[C@H]2O)c(=O)[nH]c1=O`, the MIC50 in experiment [1] was less than 50 µg/mL. The inhibition of growth at 10 µg/mL in experiment [2] was 0%. Besides, the inhibition of growth at 50 µg/mL in [8] stood at 0%. Moreover, in experiment [5], the inhibition of growth at 100 µg/mL was determined as 60%.
In the case of `CC#Cc1c[nH]c(=O)[nH]c1=O`, the “growth inhibition (GI)” value in [7] turned out to be 0%.
Still for that read-out and setting: the same measure for `CCC#Cc1c[nH]c(=O)[nH]c1=O`: 0%.
Consider `O=c1[nH]c(=O)n([C@@H]2O[C@H](CO)[C@@H](O)[C@H]2O)cc1C#CC(O)c1ccccc1` (stereo partly drawn), for which the MIC50 in experiment [1] was determined as 1.4 µg/mL (≈ 3.74 µM). For the same compound, the “growth inhibition (GI)” value in experiment [6] is on record as 100%.
Regarding `CCCCC#Cc1c[nH]c(=O)[nH]c1=O`, the “growth inhibition (GI)” value in [7] is 0%.
`O=c1[nH]cc(C#CC2CC2)c(=O)[nH]1`: the MIC50 in [1] came to 7.8 µg/mL (≈ 44.3 µM). Moreover, the “growth inhibition (GI)” value in experiment [4] was 60%. Moreover, the inhibition of growth at 100 µg/mL in experiment [5] was found to be 80%.
`O=c1[nH]c(=O)n([C@@H]2O[C@H](CO)[C@@H](O)[C@H]2O)cc1C#Cc1ccccc1`: the MIC50 in experiment [1] came to 2.7 µg/mL (≈ 7.84 µM). Besides, the inhibition of growth at 10 µg/mL in experiment [2] was determined as 75%. For the same compound, the “growth inhibition (GI)” value in experiment [6] is listed as 50%; in [3], 90%.
Turning to `CCCCC#Cc1cn([C@@H]2O[C@H](CO)[C@@H](O)[C@H]2O)c(=O)[nH]c1=O`, the MIC50 in [1] stood at 50 µg/mL (≈ 154 µM). The inhibition of growth at 10 µg/mL in [2] was 0%. The inhibition of growth at 50 µg/mL in [8] is 0%. Besides, in [5], the inhibition of growth at 100 µg/mL was 50%.
For `C[Si](C)(C)C#Cc1c[nH]c(=O)[nH]c1=O`, in [1], the MIC50 came to 100 µg/mL (≈ 480 µM). For the same compound, the inhibition of growth at 100 µg/mL in experiment [5] turned out to be 50%.
Turning to `O=c1[nH]cc(C#CC(O)c2ccccc2)c(=O)[nH]1` (stereo not drawn), in experiment [1], the MIC50 came to 3.1 µg/mL (≈ 12.8 µM). Moreover, the inhibition of growth at 10 µg/mL in experiment [2] was 80%. Besides, the “growth inhibition (GI)” value in [6] is reported as 50%; in [3] it was 90%.
Take `O=c1[nH]c(=O)n([C@@H]2O[C@H](CO)[C@@H](O)[C@H]2O)cc1C#CC1CCCCC1`: in [1], the MIC50 stood at 19.2 µg/mL (≈ 54.8 µM). The inhibition of growth at 25 µg/mL in [9] is 60%. Besides, the inhibition of growth at 100 µg/mL in experiment [5] was determined as 90%. Besides, the “growth inhibition (GI)” value in experiment [6] stood at 10%.
`N[C@@H]1CONC1=O` [CYCLOSERINE]: the MIC50 in experiment [1] came to 5.1 µg/mL (≈ 50 µM). Moreover, in experiment [2], the inhibition of growth at 10 µg/mL turned out to be 71%. The inhibition of growth at 5 µg/mL in experiment [10] turned out to be 50%.
For the compound `NNC(=O)c1ccncc1` [ISONIAZID], the MIC50 in experiment [1] worked out at 0.9 µg/mL (≈ 6.56 µM). In addition, in experiment [11], the inhibition of growth at 1 µg/mL turned out to be 100%.
For `CO[C@H]1/C=C/O[C@@]2(C)Oc3c(C)c(O)c4c(O)c(c(/C=N/N5CCN(C)CC5)c(O)c4c3C2=O)NC(=O)/C(C)=C\C=C\[C@H](C)[C@H](O)[C@@H](C)[C@@H](O)[C@@H](C)[C@H](OC(C)=O)[C@@H]1C` [RIFAMPIN], in that order: 0.8 µg/mL (≈ 0.972 µM) and 100%.

Usually MIC50 stands for an inhibitory concentration at the 50% level, which refers to growth in some studies and to a panel of isolates in others.
